Activity data for one molecule are collected here from ChEMBL document CHEMBL4017491, “Phthalazino[1,2-b]quinazolinones as p53 Activators: Cell Cycle Arrest, Apoptotic Response and Bak-Bcl-xl Complex Reorganization in Bladder Cancer Cells” (J Med Chem, 2017).

Assay [1] relates to J82. Kind of assay: Cell cycle arrest in human J82 cells assessed as accumulation at G1 phase at 1 uM after 48 hrs by propidium iodide staining based FACS analysis (reference value: 42.29 %). The format is functional. The method, boiled down: (§1)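 Cells treated with 1−10 μM for 48 h, trypsinized, and fixed in 70% ethanol. Stained with 50 μg/mL propidium iodide and phase distribution analyzed by flow cytometry. Mean ± SD from three independent measurements.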
(Flow cytometry measures light scatter and fluorescence of single cells or particles in a stream.)

For assay [2], the system named is J82. Kind of assay: Cell cycle arrest in human J82 cells assessed as accumulation at G2 phase at 10 uM after 48 hrs by propidium iodide staining based FACS analysis (reference value: 10.92 %). Type of assay: functional. The method, boiled down:
as §1

Assay [3] addresses Cellular tumor antigen p53 (Homo sapiens) (UniProt P04637). Kind of assay: Activation of p53 in human T24 cells assessed as increase in p21 protein expression after 24 hrs by Western blot analysis. The format is cell-based. For orientation: In western blotting, separated proteins are transferred to a membrane and probed.
The test system of the next assay is T-24. Kind of assay: Effect on cell cycle distribution in human T24 cells assessed as late necrotic cells at 10 uM after 1 hr by Annexin V-FITC/propidium iodide staining based FACS analysis (reference value: 1.71%). The format is functional.

Chain of Cellular tumor antigen p53 (Homo sapiens) (P04637 whole entry, looked up): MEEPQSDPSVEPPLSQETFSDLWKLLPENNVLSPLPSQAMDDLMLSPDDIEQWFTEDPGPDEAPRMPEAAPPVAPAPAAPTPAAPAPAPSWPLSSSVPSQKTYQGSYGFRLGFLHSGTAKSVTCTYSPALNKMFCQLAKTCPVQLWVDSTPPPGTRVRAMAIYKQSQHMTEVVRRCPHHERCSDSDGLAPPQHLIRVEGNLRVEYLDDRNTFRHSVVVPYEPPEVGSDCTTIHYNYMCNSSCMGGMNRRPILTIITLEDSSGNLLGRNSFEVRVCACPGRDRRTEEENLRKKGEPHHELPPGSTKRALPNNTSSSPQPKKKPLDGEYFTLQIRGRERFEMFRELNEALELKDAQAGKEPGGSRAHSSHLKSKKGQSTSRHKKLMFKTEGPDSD

For the molecule `CN(C)CCNc1nn2c(=O)c3cc(Br)ccc3nc2c2ccccc12`, the Activity was 48.49% with J82 [1], 23.67% with J82 [2], “Dose-dependent effect” in assay [3] and 13.4% in the assay with T-24.
